Data reported in paper PMC7684765 (Journal of medicinal chemistry, 2020).
Entries after “also recorded” stand apart in the source; their conditions may differ. Like-named read-outs stand apart in the source and are kept apart here.

Key:
[1] = tested on: 6 Hz 44 mA mouse seizure model; conditions: cited from earlier work
[2] = tested on: HT-22 neuronal cells; assay: HT-22 cell toxicity study; format: cell-based; conditions: up to 50 μM
Summary of the method: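 HT-22 neuronal cells were grown in high-glucose DMEM with 10% FBS and 1% antibiotic-antimycotic at 37 °C and 5% CO2. Cells were seeded at 2000 per well. After 12 h, serially diluted test compound was added for 48 h. […] Readings were background-subtracted and normalized to control wells.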

[3] = tested on: 6 Hz 32 mA mouse seizure model; assay: 6 Hz 32 mA mouse seizure test; format: in vivo; conditions: ip
[4] = tested on: 6 Hz 44 mA mouse seizure model; assay: 6 Hz 44 mA mouse seizure test; format: in vivo; conditions: ip, 400 mg/kg
[5] = tested on: MES-induced seizures; assay: Maximal electroshock; format: in vivo; conditions: MES model, mouse, ip, 350 mg/kg
Summary of the method: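 Male CF-1 mice, 8 per group per dose, received test compound ip as a suspension in 0.5% HPMC, 1 h before stimulation. Tetracaine (0.5%) in electrolyte was applied to the eyes. A 60 Hz, 50 mA alternating current was delivered through corneal electrodes […]. Animals without hindlimb tonic extension were scored protected. Results are given as N/F, and ED50 was calculated by probit analysis.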

[6] = tested on: s.c. PTZ mouse model; assay: Subcutaneous pentylenetetrazole; format: in vivo; conditions: ip, 450 mg/kg, 1 h
Summary of the method: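 Test compound was suspended in 0.5% HPMC and given ip to male CF-1 mice, 8 per group per dose. One hour later, 85 mg/kg PTZ was injected subcutaneously into the midline of the neck. Mice showing no spasms or twitching were scored protected.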

[7] = tested on: motor impairment (mouse rotarod assay); assay: Behavioral toxicity in mice; format: in vivo; conditions: acute (~1h) observation period, dose up to 800 mg/kg
[8] = Pharmacokinetics in mice; format: in vivo; conditions: Mus musculus, read-out: free EC50 in mice
[9] = PAINS exclusion assay; format: physicochemical; conditions: up to 24 h
[10] = tested on: recurrent epileptiform discharges (REDs) in brain slices from the kainite-induced status epilepticus model; assay: Spontaneous recurrent epileptiform discharges; conditions: brain slices in vitro
[11] = Lethality and other treatment effects in mice seizure models; format: in vivo; conditions: CF-1, mouse, in vivo, intraperitoneal
[12] = tested on: mice; assay: as above; format: in vivo; conditions: mice
[13] = tested on: ATP levels in HT-22 cells; conditions: 5 μM; cited from earlier work
[14] = tested on: zebrafish; conditions: cited from earlier work
[15] = tested on: 6 Hz mouse seizure model at 22 mA; assay: 6 Hz 22 mA mouse seizure model; format: in vivo; conditions: up to 400 mg/kg
[16] = tested on: PTZ-induced seizures in zebrafish larvae; conditions: 20 μM; cited from earlier work
[17] = tested on: 6 Hz 32 mA mouse seizure model; conditions: 6 Hz 32 mA mouse model, at 15 min; cited from earlier work
[18] = two hours; cited from earlier work

CC[C@@H](C(N)=O)N1CCCC1=O [Levetiracetam]
6 Hz 44 mA ED50 ([1]; 6 Hz 44 mA seizure model): over 1000 mg/kg

CC(C)CCNC1=CC(=O)c2ccccc2C1=O [3d, 2-(isopentylamino)naphthalene-1,4-dione]
toxicity in HT-22 cells (in words) [2]: do not display obvious toxicity; also recorded: does not show obvious toxicity
seizure protection ([3]; 400 mg/kg): full protection
ED50 value (EC50) ([3]; time of test 1 h): 152.7 mg/kg
seizure protection [4]: full protection
seizure protection [5]: full protection
animals protected [6]: 6 out of 8
motor impairment (mouse rotarod assay) [7]: does not show signs of major motor impairment
EC50 [8]: ~123 nM
reaction with 2-mercaptoethanol (Michael reaction) [9]: does not react
effect on spontaneous REDs [10]: does not attenuate
LD50 at 24 h [11]: > 800 mg/kg
doses lethal in some animals ([12]; after electric stimulation, after 24h (data not shown)): greater than 500 mg/kg
other effects of treatment observed ([12]; at time of treatment and ~1 h observation period (data not shown)): writhing (abdominal constriction); also recorded: discolored urine and lethargy

CC1=CC(=O)c2ccccc2C1=O [VK3]
reaction with 2-mercaptoethanol (Michael reaction) [9]: rapidly reacts
effect on ATP levels [13]: can increase ATP levels
lethal dose [14]: 7 µM

O=C1C=C(NCCC2CCC2)C(=O)c2ccccc21 [3l, 2-((2-cyclobutylethyl)amino)naphthalene-1,4-dione]
toxicity in HT-22 cells (in words) [2]: do not display obvious toxicity
seizure protection [15]: without full seizure protection

C#CCNC1=CC(=O)c2ccccc2C1=O [2h]
anti-seizure activity [16]: clear anti-seizure activity
seizure protection [17]: full protection
seizure protection ([1]; 6 Hz 44 mA mouse model): no longer protective; also recorded: did not show any protection
effect on ATP levels [13]: can increase ATP levels
stability in mouse serum [18]: no catabolic conversion
toxicity ([14]; 20 μM): no observable toxicity
